Results as given in ChEMBL document CHEMBL4007404, “Identification of High-Potency Human TLR8 and Dual TLR7/TLR8 Agonists in Pyrimidine-2,4-diamines” (J Med Chem, 2017).
Active and inactive are the calls of the source. The calls are words filed in the database; no cut-off is given here.

Assays:
[1] = target: T1, Toll-like receptor 7 (Homo sapiens) (UniProt Q9NYK1); assay: Agonist activity at TLR7 in human whole blood assessed as induction of IFN-alpha/beta by measuring increase in secreted alkaline phosphatase level pretreated for 24 hrs followed by HEK-IFN-alpha/beta reporter cell addition after 24 hrs by spectrophotometric method
T1 sequence (whole entry): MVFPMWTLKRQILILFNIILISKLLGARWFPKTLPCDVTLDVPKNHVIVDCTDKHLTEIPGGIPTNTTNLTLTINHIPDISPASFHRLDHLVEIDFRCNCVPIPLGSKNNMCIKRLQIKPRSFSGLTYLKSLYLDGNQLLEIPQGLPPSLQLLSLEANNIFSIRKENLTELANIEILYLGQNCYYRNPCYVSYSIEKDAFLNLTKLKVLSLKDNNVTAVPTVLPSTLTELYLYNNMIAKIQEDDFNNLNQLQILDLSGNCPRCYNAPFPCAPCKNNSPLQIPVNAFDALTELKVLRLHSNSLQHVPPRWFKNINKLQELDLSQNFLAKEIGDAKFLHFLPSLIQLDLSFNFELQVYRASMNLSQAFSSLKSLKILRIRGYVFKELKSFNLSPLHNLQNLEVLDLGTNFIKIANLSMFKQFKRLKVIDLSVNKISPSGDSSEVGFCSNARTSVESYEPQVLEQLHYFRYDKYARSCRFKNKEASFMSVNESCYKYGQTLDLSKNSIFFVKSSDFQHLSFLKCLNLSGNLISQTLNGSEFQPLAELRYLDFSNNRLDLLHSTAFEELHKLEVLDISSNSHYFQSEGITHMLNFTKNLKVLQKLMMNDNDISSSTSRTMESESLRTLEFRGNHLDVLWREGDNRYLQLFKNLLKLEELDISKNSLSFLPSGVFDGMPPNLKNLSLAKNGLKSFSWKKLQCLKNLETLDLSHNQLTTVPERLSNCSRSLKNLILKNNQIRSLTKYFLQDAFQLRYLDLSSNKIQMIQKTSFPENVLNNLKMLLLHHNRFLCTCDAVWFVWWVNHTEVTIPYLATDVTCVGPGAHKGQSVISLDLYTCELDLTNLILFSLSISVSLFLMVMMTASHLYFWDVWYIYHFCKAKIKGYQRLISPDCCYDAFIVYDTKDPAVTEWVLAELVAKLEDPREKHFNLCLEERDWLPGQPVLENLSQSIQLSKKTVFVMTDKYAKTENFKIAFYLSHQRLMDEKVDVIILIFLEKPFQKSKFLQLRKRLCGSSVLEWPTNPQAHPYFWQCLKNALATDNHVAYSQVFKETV
Method in brief: (§1)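 Heparinized human whole blood, diluted 1:2 in RPMI with 10% FBS, was incubated with serial compound dilutions at 37°C for 24 h. Supernatant was moved by liquid handler onto HEK-IFNα/β, HEK-IFNγ or HEK-TNFα/IL-1β reporter cells (1x10⁶ cells/mL, DMEM with 10% FBS) for 24 h at 37°C. Plates were washed and given detection medium for 16 h, then sAP read at 620 nm. Calibration used serum spiked with IFN-α, IFN-γ or TNF-α.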

[2] = target: T2, Toll-like receptor 8 (Homo sapiens) (UniProt Q9NR97); assay: Agonist activity at TLR8 in human whole blood assessed as induction of IFN-gamma by measuring increase in secreted alkaline phosphatase level pretreated for 24 hrs followed by HEK-IFN-gamma reporter cell addition after 24 hrs by spectrophotometric method; method in brief: as §1
T2 sequence (whole entry): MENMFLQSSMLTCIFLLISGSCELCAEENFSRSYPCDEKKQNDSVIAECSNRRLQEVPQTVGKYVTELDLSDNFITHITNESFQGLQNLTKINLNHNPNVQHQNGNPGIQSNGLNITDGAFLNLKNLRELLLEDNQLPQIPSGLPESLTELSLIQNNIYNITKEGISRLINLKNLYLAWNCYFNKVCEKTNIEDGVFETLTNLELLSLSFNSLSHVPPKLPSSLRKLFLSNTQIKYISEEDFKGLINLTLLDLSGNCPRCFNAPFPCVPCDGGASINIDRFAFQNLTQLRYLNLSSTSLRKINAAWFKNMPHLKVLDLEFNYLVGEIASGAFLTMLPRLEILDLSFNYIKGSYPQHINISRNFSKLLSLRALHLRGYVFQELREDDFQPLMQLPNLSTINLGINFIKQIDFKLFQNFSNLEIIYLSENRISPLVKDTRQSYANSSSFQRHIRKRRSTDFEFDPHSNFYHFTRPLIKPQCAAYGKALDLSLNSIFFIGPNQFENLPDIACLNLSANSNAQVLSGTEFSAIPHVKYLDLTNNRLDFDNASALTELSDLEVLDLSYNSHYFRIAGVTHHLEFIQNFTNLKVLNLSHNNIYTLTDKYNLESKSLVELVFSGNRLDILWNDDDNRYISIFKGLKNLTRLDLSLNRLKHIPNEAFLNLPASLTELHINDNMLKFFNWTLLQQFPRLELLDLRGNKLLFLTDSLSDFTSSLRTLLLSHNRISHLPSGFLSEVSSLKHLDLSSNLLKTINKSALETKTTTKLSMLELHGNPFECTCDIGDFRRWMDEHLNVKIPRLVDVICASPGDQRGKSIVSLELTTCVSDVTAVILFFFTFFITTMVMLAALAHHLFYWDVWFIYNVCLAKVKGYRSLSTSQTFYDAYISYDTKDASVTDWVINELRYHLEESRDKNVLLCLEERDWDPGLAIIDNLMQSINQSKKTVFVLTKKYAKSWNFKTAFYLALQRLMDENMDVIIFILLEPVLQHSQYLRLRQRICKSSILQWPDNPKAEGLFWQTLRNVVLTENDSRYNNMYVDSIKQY

[3] = target: T2, Toll-like receptor 8 (Homo sapiens); assay: Agonist activity at TLR8 in human whole blood assessed as induction of TNF-alpha/IL-1beta by measuring increase in secreted alkaline phosphatase level pretreated for 24 hrs followed by HEK-TNF-alpha/IL-1beta reporter cell addition after 24 hrs by spectrophotometric method; method in brief: as §1
[4] = target: T2, Toll-like receptor 8 (Homo sapiens); assay: Agonist activity at TLR8 in human […] conventional dendritic cells assessed as upregulation of CD80 expression after 16 hrs by efluor 780 dye based flow cytometry
Method in brief: (§2)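 Human PBMCs were incubated with serial compound dilutions at 37 °C for 16 h, with DMSO controls. Cells were stained with eFluor780 viability dye, then lineage and DC antibodies plus CD80 PE, and fixed. 250,000 gated events were acquired. pDCs were gated as Live Lin⁻ CD123⁺ CD303⁺ CD304⁺ HLA-DR⁺. cDCs were gated as Lin⁻ CD1c⁺ CD141⁻ CD11c⁺ HLA-DR⁺ or Lin⁻ CD141⁺ CD1c⁻ HLA-DR⁺. Median fluorescence intensity was quantified.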

[5] = target: T1, Toll-like receptor 7 (Homo sapiens); assay: Agonist activity at TLR7 in human plasmacytoid dendritic cells assessed as upregulation of CD80 expression after 16 hrs by efluor 780 dye based flow cytometry; method in brief: as §2

Activity [1]: Active
Activity [2]: Active
Activity [3]: Active
Activity [4]: Active
Activity [5]: Active
Structure (SMILES): CCCCNc1nc(N)nc(C)c1CCCN1CCOCC1
